Published values of several laboratories.
Target: Calcium/calmodulin-dependent protein kinase type 1 (CAMK1, Homo sapiens, UniProt Q14012)

SMILES	assay	setting	remaining binding
N[C@@H]1CCN(c2nccc(-c3cnn4ncccc34)n2)C1	binding	1 µM	100%
C[C@@H](c1cccc(C#N)c1)n1cc(Cl)cc(C(N)=O)c1=N	cell-free assay, competition with immobilised ligand	1 µM	100%
C=CC(=O)N1CCC(C(=O)NCC(=O)N2CCN(c3nc(-c4cnc(N)nc4C(F)F)nc(N4CCOCC4)n3)CC2)CC1	binding, competition with immobilised ligand	1 µM	86%
O=C(NCCCN1CCOCC1)c1ccc(Nc2ncc(Cl)c(-c3ccc(Cl)s3)n2)cc1	binding, competition with immobilised ligand	1 µM	78%
C[C@H](c1ccc(F)cc1)N(Cc1cccc(C(=O)O)c1)C(=O)c1cnc2ccccc2c1	cell-free assay, competition with immobilised ligand	1 µM	100%
Cc1cnc(Nc2ccc(C(=O)N3CCC(N4CCCC4)CC3)cc2)nc1-c1cc2ccccc2s1	binding, competition with immobilised ligand	1 µM	30%
CC1CCCN1c1nccc(-c2cnn3ncccc23)n1 (stereo not drawn)	binding	1 µM	98%
CC(=O)N1CCC(c2ccc(C(=O)NC(=N)N)cc2C(F)(F)F)CC1	cell-free assay, competition with immobilised ligand	1 µM	100%
C[C@@H]1CCN(c2nccc(-c3cnn4ncccc34)n2)C1	binding	1 µM	87%
COc1cnc(Nc2cccc(S(N)(=O)=O)c2)nc1N1CCN(c2ccccc2)CC1	binding, competition with immobilised ligand	1 µM	100%
O=C(c1ccc(Nc2ncc(Cl)c(-c3ccc(Cl)s3)n2)cc1)N1CCC(N2CCCC2)CC1	binding, competition with immobilised ligand	1 µM	54%
CN(C)c1nccc(-c2cnc3ncccn23)n1	binding	1 µM	68%
CNC(=O)[C@@H]1CC[C@@H](n2c(-c3ccc4cnccc4c3)nc3ccc(C(=O)NCc4cccc(C(N)=O)c4)cc32)C1	binding, competition with immobilised ligand	1 µM	99%
COc1ncc2cc3ccccc3nc2c1C#N	cell-free assay, competition with immobilised ligand	5 µM	100%
C[C@@H](c1ccc(-n2cnc3c(N)ncnc32)cc1)N1CCc2nn(C)c(Cc3ccccc3)c2C1=O	binding, competition with immobilised ligand	0.1 µM	89%
O=C1NC(c2ccccn2)Sc2ccccc21 (stereo not drawn)	cell-free assay, competition with immobilised ligand	1 µM	91%
CN(C)c1ncc(F)c(-c2cnn3ncccc23)n1	binding	1 µM	86%
COc1ccc2c(c1)O[C@H](c1ccc(OC)c(OC)c1)C[C@@H]2NC(=O)C1(c2ccc3c(c2)OC(F)(F)O3)CC1	cell-free assay, competition with immobilised ligand	1 µM	100%
O=C(NCC1CCOCC1)c1n[nH]cc1NC(=O)c1c(F)cccc1F	binding, competition with immobilised ligand	1 µM	88%
F[C@@H]1CCN(c2nccc(-c3cnn4ncccc34)n2)C1	binding	1 µM	100%
O=C(NC[C@@H]1[C@H]2CN(C(=O)OCc3cc(C(F)(F)F)cc(C(F)(F)F)c3)C[C@@H]12)c1ccc2[nH]nnc2c1	cell-free assay, competition with immobilised ligand	1 µM	77%
